Results from ChEMBL document CHEMBL1671691 (Antimicrob Agents Chemother, 2010).

How the values were obtained:
Influenza A virus [1] = assay: Antiviral activity against Influenza A virus (A/Illinois/10/2009(H1N1)) infected in MDCK cells from Mill Hill assessed as log reduction in viral titer at 14.2 uM after 24 hrs by immunofluorescent assay; type: functional
In short: (§1)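 Yield reduction in MDCK-ATCC or MDCK-Mill Hill cells infected at MOI ∼0.01. Adsorption 1 h at 4°C, washed, then DMEM with 2 μg/ml TPCK-trypsin and drug. At 24 h, supernatants were titrated by immunofluorescent focus assay on MDCK cells with anti-NP monoclonals and FITC secondary. Titres as log10 FFU per 100 μl; detection limit <10 FFU. Quadruplicate, mean ± SD.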

Influenza A virus [2] = assay: microbe, parasite or virus in culture; details: MDCK, 72 h
Influenza A virus [3] = assay: Antiviral activity against Influenza A virus (A/Illinois/10/2009(H1N1)) infected in MDCK cells from ATCC assessed as log reduction in viral titer at 128 uM after 24 hrs by immunofluorescent assay; type: functional; in short: as §1
Influenza A virus [4] = assay: Antiviral activity against Influenza A virus (A/Illinois/10/2009(H1N1)) infected in MDCK cells from ATCC assessed as log reduction in viral titer at 42.7 uM after 24 hrs by immunofluorescent assay; type: functional; in short: as §1
Influenza A virus [5] = assay: Antiviral activity against Influenza A virus (A/Illinois/10/2009(H1N1)) infected in MDCK cells from Mill Hill assessed as log reduction in viral titer at 42.7 uM after 24 hrs by immunofluorescent assay; type: functional; in short: as §1
Influenza A virus [6] = assay: Antiviral activity against sInfluenza A virus (A/Washington/29/2009(H1N1)) infected in MDCK cells from ATCC assessed as log reduction in viral titer at 128 uM after 24 hrs by immunofluorescent assay; type: functional, Influenza A virus (A/Washington/29/2009(H1N1))
In short: (§2)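 MDCK cells (ATCC or Mill Hill) infected with 2009 pandemic H1N1 at MOI ~0.01, 1 h adsorption at 4°C, washed. DMEM with 2 μg/ml TPCK-trypsin plus drug for 24 h at 37°C. Supernatants titrated on MDCK cells by focus formation: methanol/acetic acid fixation, anti-nucleoprotein MAbs, FITC secondary, foci counted. Titre as log10 FFU per 100 μl; detection limit <10 FFU; quadruplicate wells.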

Influenza A virus [7] = assay: Antiviral activity against Influenza A virus (A/Mexico/4604/2009(H1N1)) infected in MDCK cells from ATCC assessed as log reduction in viral titer at 4.7 uM after 24 hrs by immunofluorescent assay; type: functional; in short: as §1
Influenza A virus [8] = assay: Antiviral activity against Influenza A virus (A/Mexico/4604/2009(H1N1)) infected in MDCK cells from Mill Hill assessed as log reduction in viral titer at 128 uM after 24 hrs by immunofluorescent assay; type: functional; in short: as §1
Influenza A virus [9] = assay: microbe, parasite or virus in culture; details: MDCK, 72 h; remark: listed apart in the source
Influenza A virus [10] = assay: Antiviral activity against Influenza A virus (A/Mexico/4604/2009(H1N1)) infected in MDCK cells from ATCC assessed as log reduction in viral titer at 14.2 uM after 24 hrs by immunofluorescent assay; type: functional; in short: as §1
Influenza A virus [11] = assay: Antiviral activity against sInfluenza A virus (A/Washington/29/2009(H1N1)) infected in MDCK cells from ATCC assessed as log reduction in viral titer at 42.7 uM after 24 hrs by immunofluorescent assay; type: functional, Influenza A virus (A/Washington/29/2009(H1N1)); in short: as §2
Influenza A virus [12] = assay: Antiviral activity against adamantane-, oseltamivir-, zanamivir-susceptible Influenza A virus (A/Georgia/17/2006(H1N1)) infected in MDCK cells assessed as inhibition of viral replication after 3 days by microscopic analysis using crystal violet stain; type: functional, organism-based; details: 72 h
In short: (§3)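 Confluent MDCK-ATCC monolayers infected with virus diluted to give 15–45 plaques/well. Adsorption 1 h at 37°C without drug, then washed. Overlaid with 0.8% agarose in MEM containing drug plus TPCK-trypsin: 3 μg/ml for seasonal viruses, 2 μg/ml for 2009 A(H1N1). Incubated 3 days at 37°C, 5% CO2. Ethanol-fixed, crystal violet-stained, plaques counted. EC50 by curve fit; duplicates on three occasions, mean ± SD.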

Influenza A virus [13] = assay: microbe, parasite or virus in culture; details: MDCK, 72 h; remark: listed apart in the source
Influenza A virus [14] = assay: Antiviral activity against sInfluenza A virus (A/California/04/2009(H1N1)) infected in MDCK cells from ATCC assessed as log reduction in viral titer at 128 uM after 24 hrs by immunofluorescent assay; type: functional; in short: as §2
Influenza A virus [15] = assay: Antiviral activity against sInfluenza A virus (A/California/04/2009(H1N1)) infected in MDCK cells from ATCC assessed as log reduction in viral titer at 42.7 uM after 24 hrs by immunofluorescent assay; type: functional; in short: as §2
Influenza A virus [16] = assay: Antiviral activity against Influenza A virus (A/Washington/29/2009(H1N1)) infected in MDCK cells from Mill Hill assessed as log reduction in viral titer at 128 uM after 24 hrs by immunofluorescent assay; type: functional; in short: as §1
Influenza A virus [17] = assay: Antiviral activity against Influenza A virus (A/Illinois/10/2009(H1N1)) infected in MDCK cells from ATCC assessed as log reduction in viral titer at 4.7 uM after 24 hrs by immunofluorescent assay; type: functional; in short: as §1
Influenza A virus [18] = assay: Antiviral activity against Influenza A virus (A/California/04/2009(H1N1)) infected in MDCK cells from ATCC assessed as inhibition of viral replication after 3 days by microscopic analysis using crystal violet stain; type: functional; in short: as §3
Influenza A virus [19] = assay: Antiviral activity against sInfluenza A virus (A/California/04/2009(H1N1)) infected in MDCK cells from ATCC assessed as log reduction in viral titer at 4.7 uM after 24 hrs by immunofluorescent assay; type: functional; in short: as §2
Influenza A virus [20] = assay: Antiviral activity against Influenza A virus (A/Mexico/4604/2009(H1N1)) infected in MDCK cells from ATCC assessed as inhibition of viral replication after 3 days by microscopic analysis using crystal violet stain; type: functional; in short: as §3
Influenza A virus [21] = assay: Antiviral activity against sInfluenza A virus (A/California/04/2009(H1N1)) infected in MDCK cells from Mill Hill assessed as log reduction in viral titer at 14.2 uM after 24 hrs by immunofluorescent assay; type: functional; in short: as §2
Influenza A virus [22] = assay: Antiviral activity against Influenza A virus (A/Illinois/10/2009(H1N1)) infected in MDCK cells from ATCC assessed as log reduction in viral titer at 14.2 uM after 24 hrs by immunofluorescent assay; type: functional; in short: as §1
Influenza A virus [23] = assay: Antiviral activity against Influenza A virus (A/California/04/2009(H1N1)) infected in MDCK cells from Mill Hill assessed as log reduction in viral titer at 128 uM after 24 hrs by immunofluorescent assay; type: functional; in short: as §1
Influenza A virus [24] = assay: Antiviral activity against Influenza A virus (A/Mexico/4604/2009(H1N1)) infected in MDCK cells from Mill Hill assessed as inhibition of viral replication after 3 days by microscopic analysis using crystal violet stain; type: functional

For `NC(=O)c1nc(F)cnc1O` [FAVIPIRAVIR], the log10FFU (Influenza A virus [1]) was 1.8, the EC50 (Influenza A virus [2]) was 0.38 µM and the log10FFU (Influenza A virus [3]) was <1. For the same compound, the log10FFU (Influenza A virus [4]) was 2.1, the log10FFU (Influenza A virus [5]) was 1.7 and the log10FFU (Influenza A virus [6]) was 1. The log10FFU (Influenza A virus [7]) was 3.5, the log10FFU (Influenza A virus [8]) was <1 and the EC50 (Influenza A virus [9]) was 3.63 µM. For the same compound, the log10FFU (Influenza A virus [10]) was 2.4, the log10FFU (Influenza A virus [11]) was 1.8 and the EC50 (Influenza A virus [12]) was 1.46 µM. For the same compound, the EC50 (Influenza A virus [13]) was 0.96 µM, the log10FFU (Influenza A virus [14]) was <1 and the log10FFU (Influenza A virus [15]) was <1. For the same compound, the log10FFU (Influenza A virus [16]) was <1, the log10FFU (Influenza A virus [17]) was 4.4 and the log10FFU (Influenza A virus [18]) was 0.48. It also gave a log10FFU (Influenza A virus [19]) of 1.8, a log10FFU (Influenza A virus [20]) of 0.35 and a log10FFU (Influenza A virus [21]) of 2.3. For the same compound, the log10FFU (Influenza A virus [22]) was 3.1, the log10FFU (Influenza A virus [23]) was <1 and the log10FFU (Influenza A virus [24]) was 36.16.
